Source: PubChem BioAssay
Shown are actives, neighbours in structure and some others; about 1.9% of the full set was active somewhere.
M5 antag – CHRM5 antagonism in calcium assay; CHO-hM5 cells, Fluo-8 calcium fluorescence, ACh EC80; inhibition, % at 3 µM; 0.59% of 360,000 active; AID 624040;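 active = inhibition above a per-plate cutoff, the mean of that plate's test compounds plus 3 SD, cut at about 27% in these data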;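 also: 0% = acetylcholine EC80 with DMSO and 100% = DMSO without agonist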
M4 PAM – CHRM4 positive allosteric modulation; CHO-K1 hM4/Gqi5, Fluo-8 calcium fluorescence, ACh EC20; 0% = ACh EC20, 100% = maximal ACh; activation, % at 3 µM; 0.4% of 360,000 active; AID 624126;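 active = activation above its plate's cutoff, the mean activation of sample wells plus 3 SD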
Target sequence (P08173 whole entry, looked up): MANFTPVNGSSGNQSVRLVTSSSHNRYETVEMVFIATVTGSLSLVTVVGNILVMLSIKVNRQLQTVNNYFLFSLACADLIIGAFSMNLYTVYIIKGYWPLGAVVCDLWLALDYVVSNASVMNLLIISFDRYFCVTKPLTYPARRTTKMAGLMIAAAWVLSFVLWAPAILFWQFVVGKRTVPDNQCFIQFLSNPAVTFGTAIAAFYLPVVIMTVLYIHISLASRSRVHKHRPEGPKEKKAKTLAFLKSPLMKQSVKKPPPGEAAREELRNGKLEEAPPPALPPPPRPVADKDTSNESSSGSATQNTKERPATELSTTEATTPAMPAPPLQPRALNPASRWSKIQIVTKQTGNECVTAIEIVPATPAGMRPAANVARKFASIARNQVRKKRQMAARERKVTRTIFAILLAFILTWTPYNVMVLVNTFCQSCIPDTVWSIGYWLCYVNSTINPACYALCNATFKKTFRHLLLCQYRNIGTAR
CHRM4 antagonist – blocks acetylcholine activation of human M4 receptor; 0.73% of 360,000 active; inhibition, % at 3 µM; AID 624125; CHO-hM4 cells, ACh EC80, Fluo-8 calcium fluorescence;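 active = inhibition above its plate's cutoff, the mean inhibition of sample wells plus 3 SD, cut at about 27% in these data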;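 also: 0% = acetylcholine EC80 with DMSO and 100% = DMSO without agonist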
M5 ag – CHRM5 agonism in calcium assay | P08912 | CHO-K1 hM5 cells, Fluo-8 calcium fluorescence; 0% DMSO wells, 100% maximal acetylcholine response | activation, % at 3 µM | 0.19% of 360,000 active;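 active = activation above the run's mean over test compounds plus 3 SD, cut at about 23% in these data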;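 also: signal is peak over basal fluorescence ratio across the kinetic read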
CHRM5 PAM – positive allosteric modulators of human muscarinic M5 receptor. CHO-K1 hM5, Fluo-8 calcium, ACh EC20 PAM; 0% = ACh EC20, 100% = ACh EC100. activation, % at 3 µM. 0.3% of 360,000 active;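 active = activation above the run cutoff, the mean activation of all test compounds plus 3 SD, cut at about 18% in these data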
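Replicates: One well per compound, no replicates | System: Human M5 receptor in CHO-K1 cells | Benchmarks: Low control EC20 acetylcholine (0%), high control EC100 acetylcholine (100%) | Probe or stimulus: Acetylcholine, EC20 level | Times: Fluo-8 loading 80 min at 37 °C plus 30 min room temperature | Signal: Intracellular calcium via Fluo-8 fluorescence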
M4 ag – CHRM4 agonism in calcium assay; P08173; CHO-K1 hM4/Gqi5, Fluo-8 calcium fluorescence; vehicle 0%, full acetylcholine response 100%; activation, % at 3 µM; 0.14% of 360,000 active; AID 624127;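 active = activation above the run mean over all test wells plus 3 SD, cut at about 32% in these data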;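 also: peak over basal fluorescence ratio per well then scaled between controls; 0% = DMSO wells and 100% = acetylcholine at EC100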
* marks the source's active call; other numbers are inactive results; ! = a repeat was not active.

Screening CCC(C)Sc1cc(-c2nc3ccccn3c2NC2CCCCC2)ccc1OC (stereo not given) returned M5 antag 14.1, M4 PAM -9.3, CHRM4 antagonist 54.5*!, M5 ag -4.8, CHRM5 PAM -19.3 and M4 ag 4.8.
Screening CC[C@H](C)[C@@H](CO)NC(=O)[C@H]1O[C@@H](n2ccc(N)nc2=O)[C@H](O)[C@@H]1O returned M5 antag 6.2, M4 PAM 3.1, CHRM4 antagonist -6.2, M5 ag 0.2, CHRM5 PAM -3.4 and M4 ag 0.0.
For CCNc1nc(CN2CCCCC2)nc2scc(-c3ccccc3)c12 the results were M5 antag 1.6, M4 PAM -18.9, CHRM4 antagonist 26.7*, M5 ag -8.3, CHRM5 PAM -8.4 and M4 ag 2.9.
`O=C1CCCc2c1nc(-c1ccc([N+](=O)[O-])cc1)n2O` gave M5 antag 3.6, M4 PAM 2.7, CHRM4 antagonist 10.9, M5 ag -0.2, CHRM5 PAM 3.7 and M4 ag 3.2.
Screening COc1ccc(-c2c[n+]3c(n2-c2ccccc2)SCC3)cc1 returned M5 antag -0.1, M4 PAM -11.8, CHRM4 antagonist 21.8, M5 ag -16.8, CHRM5 PAM 5.9 and M4 ag 0.3.
`Cc1cccc(C)c1NC(=O)C1(C)CN(S(C)(=O)=O)CC(=O)N1Cc1ccco1` (stereo not given) gave M5 antag -0.7, M4 PAM 9.6, CHRM4 antagonist 4.4, M5 ag 0.0, CHRM5 PAM 0.5 and M4 ag 3.5.
N#Cc1ccc(C2CC(OCCF)=CC(=O)O2)cc1 (stereo not given) was read as M5 antag 2.3, M4 PAM -3.5, CHRM4 antagonist 7.7, M5 ag -1.4, CHRM5 PAM 1.2 and M4 ag 0.3.
`COc1ccc(CC(=O)NC(=S)Nc2cccc(CO)c2)cc1` gave M5 antag -7.2, M4 PAM 2.5, CHRM4 antagonist 1.1, M5 ag 31.1*, CHRM5 PAM 4.2 and M4 ag 15.1.
Screening COC(=O)[C@]12CCCCC=C1N(Cc1ccc(Cl)cc1Cl)C(=O)[C@H](CC(=O)NCCCCc1ccccc1)C2 returned M5 antag -10.7, M4 PAM 3.5, CHRM4 antagonist -16.0, M5 ag 1.8, CHRM5 PAM 2.6 and M4 ag 1.0.
For COc1ccc(Cn2cc(F)c(=O)n(C)c2=O)cc1[N+](=O)[O-] the results were M5 antag -9.5, M4 PAM 0.1, CHRM4 antagonist -6.8, M5 ag 2.5, CHRM5 PAM 18.2* and M4 ag 1.4.
Screening NCCCCNCCCN returned M5 antag 12.5, M4 PAM -0.4, CHRM4 antagonist -0.9, M5 ag 75.2*, CHRM5 PAM -20.8 and M4 ag 2.8.
Screening CCOC(=O)c1ccc(NC(=O)[C@@H]2CCC(=O)N2C2OC(=O)c3c2ccc(OC)c3OC)cc1 (stereo not given in full) returned M5 antag 5.0, M4 PAM -12.8, CHRM4 antagonist 5.7, M5 ag 0.9, CHRM5 PAM -5.5 and M4 ag 0.4.
For O=C(CN1CCCC(O)C1)N1c2ccccc2Sc2ccc(C(F)(F)F)cc21 (stereo not given) the results were M5 antag 40.6*, M4 PAM -19.8, CHRM4 antagonist 64.6*, M5 ag -10.9, CHRM5 PAM -16.2 and M4 ag 0.6.
For CCOc1ccc(NC(=O)C[n+]2ccc(N(C)C)cc2)cc1 the results were M5 antag 0.0, M4 PAM -1.1, CHRM4 antagonist 8.9, M5 ag -5.9, CHRM5 PAM 5.5 and M4 ag 0.5.
Screening CCS(=O)(=O)c1ccc(O)c(NC(=O)CCCC(=O)O)c1 returned M5 antag -1.1, M4 PAM -2.5, CHRM4 antagonist 11.7, M5 ag 2.1, CHRM5 PAM 2.1 and M4 ag 0.4.
